# Bioassay records from PubChem.
# Most compounds without a hit are left out; they make up all but 1% or so of the library.
# Yeast growth tox – Inhibitors of S. cerevisiae growth, toxicity; 30,000 tested, 0.3% active; S. cerevisiae wild-type growth, A595 turbidity, 16 h; growth inhibition, % at 25 µM (by protocol);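 active = mutant and wild-type yeast strains alike exhibit over 30% growth inhibition; inconclusive = a strain exceeds 50% while the second remains under 30%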;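 also: 0% = untreated cell controls and 100% = YPD media blanks without cells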
#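 System: S. cerevisiae wild-type or eIF2Bepsilon-R284H mutant strain; times: 16 h growth with compound, 30 °C; signal: absorbance at 595 nm (turbidity); measure: growth inhibition (%) versus cell controls and blanks; compound: 25 µM single dose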
# Yeast eIF2B – modulators of yeast eIF2B activity; AID 688; S. cerevisiae eIF2B-epsilon R284H, GCN4-lacZ luminescence; inhibition, % at 25 µM (by protocol); 27,000 tested, 0.91% active;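 active = mutant luminescence inhibited past about 50% while wild type luminescence and mutant growth stay under set limits, limit read from the data; inconclusive = mutant versus wild type luminescence inhibition gap past a set limit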
#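 Material – yeast eIF2B-epsilon R284H mutant carrying GCN4–beta-galactosidase fusion · Medium – YPD yeast growth medium · Compound – one concentration, 25 µM, 0.25% DMSO · Times – 16 h at 30 °C exposure · Signal – Beta-Glo luminescence plus absorbance at 595 nm · Read-out – % inhibition of reporter signal and growth versus controls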
# * = called active by the depositor; ? = inconclusive; / = no result shown; ! = a repeat was not active.
SMILES,Yeast growth tox,Yeast eIF2B
CC(=O)Oc1ccc2c(C)cc(=O)oc2c1,8,20
CCOc1cc(S(=O)(=O)NCc2ccco2)c(OCC)cc1-n1cnnn1,29,/
CCC(=O)OCCNc1cc(Sc2nc3ccccc3s2)c2nonc2c1[N+](=O)[O-],52*,/
Cc1ccc(Oc2ccc(OCC(=O)OC3CCS(=O)(=O)C3)cc2)cc1 (centres undefined),/,6
COc1ccc(Oc2c(-c3ccc(O)cc3O)n[nH]c2C)cc1,6,-1
COCC(C)OC(=O)c1c(N)n(CC(C)C)c2nc3ccccc3nc12 (centres undefined),6,25
CSc1nnc(-c2ccccc2)o1,4,2
COc1ccc(CCn2c(C)cc(C(=O)CSc3nnnn3-c3ccccc3)c2C)cc1,-18,/
Cc1c(N=Cc2c(O)n(Cc3ccco3)c(=O)c3ccccc23)c(=O)n(-c2ccccc2)n1C,-20,51*!
C=CCc1cccc(CNc2nc3ccccc3n2C(C)C)c1O,15,63*
Cc1ccccc1-c1cc(-c2ccccc2O)n[nH]1,18,20
N#Cc1c(N2CCOCC2)nc(-c2ccco2)c2c1CCCC2,-3,57*
COC(=O)Cn1c2ccc(OC)cc2c2nc3ccccc3nc21,-7,53*
Cc1ccc(C(=C2C3C=CC2C2C(=O)NC(=O)C32)c2ccc(C)cc2)cc1 (centres undefined),1,/
COc1ccc(-c2nnn(CC(=O)N(Cc3ccc(F)cc3)C(C(=O)NC3CCCC3)c3ccc(F)cc3)n2)cc1 (centres undefined),-8,56*
Cc1ccc(OCCCC(=O)Nc2ccc(S(=O)(=O)Nc3cc(C)on3)cc2)cc1,2,53*
O=C(Nc1nc2ccc(Cl)cc2s1)C1CCCO1 (centres undefined),30*,/
COc1cc2[nH]c(=S)n(N(C(C)=O)C(C)=O)c(=O)c2cc1OC,27,/
O=C(Nc1cccc2nsnc12)C1CC(=O)N(c2ccccc2)C1 (centres undefined),11,-13
O=c1c(Sc2ccccc2)c(C(F)(F)F)[nH]n1-c1ccccc1,9,16
O=C(CN(CC1CCCO1)C(=O)CCC(=O)Nc1ccccn1)NCc1ccccc1 (centres undefined),25,-9
c1ccc(N(c2ccccc2)c2nc(N3CCCC3)nc(-n3ccnc3)n2)cc1,-10,37
O=C(CCl)Nc1cc(-c2ccccc2)nn1-c1ccccc1,59*,/
Cc1ccc(-c2csc3nnc(SCC(=O)Nc4cccc(C)n4)n23)cc1,1,20
O=C(Nc1ccccn1)C(=O)N1CCCCC1,-3,-25
SMILES,Yeast growth tox,Yeast eIF2B
O=C(O)CCC(=O)N1CCN(c2cccc(Cl)c2)CC1,-2,35
CCCc1nnc(NC(=O)CN2C(=O)c3ccccc3C2=O)s1,17,20
CC(C)(C)C(=O)C(Cc1ccccc1Cl)n1cncn1 (centres undefined),74*,27
Cc1cc(C)n(CCn2nc(C)cc2C)n1,-12,29
COc1ccc2c(CC(=O)NCc3ccc4c(c3)OCO4)coc2c1,20,2
C=CCN(C(C)=O)C1CC(=O)N(c2ccc(OCCC)cc2)C1=O (centres undefined),6,/
COC(=O)c1ccc(S(=O)(=O)NCCSc2nnc3c4ccccc4n(C)c3n2)cc1,24,13
CNC(=O)Cn1nc(-c2ccc(C)c(S(=O)(=O)N(C)C)c2)c2ccccc2c1=O,1,62*
COc1ccc2c(c1)CCc1c(C(=O)N3CCCc4ccccc43)noc1-2,-10,36
CNC(=O)CCn1nc(-c2ccccc2)c2ccccc2c1=O,-4,59*
COc1ccccc1N(CC(=O)Nc1ccc(S(=O)(=O)N2CCCCC2)cc1)S(C)(=O)=O,28,3
c1ccc(NCn2cncn2)nc1,3,10
O=C(Nc1cccnc1)c1ccccc1Oc1ccccc1,-5,64*
COC(=O)c1cc2occc2n1CC(=O)Nc1ccc(OC)c(OC)c1,-2,60*
O=C(Nc1nnc(CC(=O)N2CCCC2)s1)c1cnccn1,2,21
Cc1ccccc1N1C(=O)c2ccccc2NC1c1ccncc1 (centres undefined),0,/
C=CCSc1nnc2c(n1)OC(c1cccnc1)N(C(C)=O)c1ccccc1-2 (centres undefined),-9,55*
CC1=NNC(=O)C1C(c1ccccc1)C(C#N)C#N (centres undefined),-7,6
CCc1c(C)nc2cc(-c3cc(OC)cc(OC)c3)nn2c1N1CCN(CCN2CCOCC2)CC1,-2,/
COc1ccc(OCC(=O)Nc2ccc(N3CCOCC3)cc2)cc1,6,21
COCC(=O)Nc1ccc(Nc2ccccc2)cc1,31*,-9
O=C1CNC(=O)/C1=C\N1CCN(C(c2ccccc2)c2ccccc2)CC1,-42,26
CCCCn1nnnc1SCC(=O)N1CCCC1,-6,28
Cc1nnc(NC2CCCCC2)[nH]c1=O,15,65*
COc1ccccc1CC(=O)N1CCCC1,-7,/
SMILES,Yeast growth tox,Yeast eIF2B
COC(=O)c1oc2ccc(Cl)cc2c1-n1cccc1,-4,10
CCCS(=O)(=O)Nc1cc(C(F)(F)F)ccc1OCCOC,13,23
CCOC(=O)Cc1csc(SCC(=O)Nc2cc(Cl)ccc2Oc2ccccc2)n1,21,22
COc1ccc(C2Oc3ccccc3N2C(C)=O)cc1 (centres undefined),-34,0
Cc1ccc2c(c1)N(CC(=O)NCc1cccnc1)C(=O)CO2,3,59*
Cc1cc(C)c2ccc(C(=O)O)nc2c1O,-10,14
CC(Sc1ccc2ccccc2n1)C(=O)O (centres undefined),9,/
COc1ccccc1/C=N/n1c(C)nnc1-n1nc(C)cc1C,7,17
Nc1nc2ccc(-c3nc4ccccc4o3)cc2s1,21,24
CCOCC(=O)Nc1cccc(NC(C)=O)c1,0,72*
Fc1ccc(Nc2nc(Oc3ccc4c(c3)OCO4)nc(N3CCOCC3)n2)c(F)c1,-67,57*
CCC(=O)N1CCN(c2ccccc2NC(=O)COc2cc(C)ccc2C(C)C)CC1,7,-45
CC(=O)Oc1ccc(N2C(=O)C3C(C2=O)C2(C)C=CC3(C)O2)cc1 (centres undefined),61*,39
Cc1ccc(C)c(N2CCN(S(=O)(=O)c3ccc4[nH]c(=O)c(=O)[nH]c4c3)CC2)c1,9,57*
COc1cc2[nH]c(=S)n(C3CCCC3)c(=O)c2cc1OC,32*,3
O=C(C1CCCN(Cc2ccccc2)C1)N1CCCCC1 (centres undefined),10,12
Cc1ccc2c(c1)N(CC(=O)N1CCCCCC1)C(=O)CO2,3,-23
Cc1ccc2c(CN3CCN(Cc4ccc5c(c4)OCO5)CC3)cc(=O)oc2c1C,4,15
O=C(c1ccccc1)N1CCc2ccccc21,27,12
Cc1c(C(=O)N2CCN(c3ccccc3F)CC2)sc2nc(-c3ccccc3)cn12,11,60*
COc1ccc(NC(=O)CSc2nnc(Cc3cccn3C)n2-c2ccc(C)cc2)cc1OC,-1,12
CC(=O)/C(C(=N)N1CCN(c2cccc(Cl)c2)CC1)=C(\C)O,/,61*
c1ccc(SCCc2ccncc2)cc1,9,/
